From ChEMBL document CHEMBL3297702, “Improving photodynamic inactivation of bacteria in dentistry: highly effective and fast killing of oral key pathogens with novel tooth-colored type-II photosensitizers” (J Med Chem, 2014)

Columns and labels:
Enterococcus faecalis [1] = experiment: Toxicity in Enterococcus faecalis ATCC 29212 assessed as reduction of log10 CFU at 1 to 250 uM incubated for 10 secs under dark condition measured after 24 hrs by agar plating method; type: organism-based; conditions: in vivo
Outline: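 Dark controls. Overnight BHI cultures (EF, SM, AN aerobic; AA anaerobic; 37 °C) were washed into PBS at 10^7–10^8 cells/mL. They were mixed 1:1 with photosensitizer at final 0–250 µM and incubated 10 s, 7.5 min or 15 min, then kept in the dark for 20, 40 or 120 s. Tenfold dilutions were plated: EF on Mueller-Hinton agar, aerobic 24 h; SM on BHI agar, aerobic 48 h; AN on blood agar, aerobic 48 h; AA on BHI agar, anaerobic 48 h; all at 37 °C. CFU were compared with untreated controls; medians of three independent experiments in triplicate.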

[2] = Induction of singlet oxygen generation measured over 20 mins by luminescence assay; type: physicochemical
[3] = Photobleaching of the compound irradiated with laser energy at 405 nm for 5 mins; type: physicochemical; set-up: dose or concentration left out as unconfirmed
[4] = Octanol-water partition coefficient, log P of the compound at 1 x 10^-4 mol at room temperature after 10 mins by UV/vis spectroscopic analysis; type: physicochemical
Enterococcus faecalis [5] = experiment: Photodynamic inactivation of Enterococcus faecalis ATCC 29212 assessed as reduction of log10 CFU at 1 uM incubated prior to irradiation with 25 j/cm'2 for 20 secs measured after 24 hrs by agar plating method (reference value: <1 no unit); type: functional
Outline: (§1)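 E. faecalis ATCC 29212, aerobic overnight BHI culture at 37 °C, was harvested at stationary phase and suspended in PBS at 10^7–10^8 bacteria/mL. It was mixed 1:1 with PS to 0–250 µM final, held 10 s, then illuminated (1260 ± 50 mW/cm2) or kept dark. Dilutions were plated on Mueller-Hinton agar, aerobic 37 °C 24 h, CFU counted. Medians of three independent triplicate experiments, referred to untreated controls.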

Enterococcus faecalis [6] = experiment: Photodynamic inactivation of Enterococcus faecalis ATCC 29212 assessed as reduction of log10 CFU at 1 uM incubated prior to irradiation with 150 j/cm'2 for 120 secs measured after 24 hrs by agar plating method (reference value: <1 no unit); type: functional; outline: as §1
Enterococcus faecalis [7] = experiment: Photodynamic inactivation of Enterococcus faecalis ATCC 29212 assessed as reduction of log10 CFU at 1 uM incubated prior to irradiation with 50 j/cm'2 for 40 secs measured after 24 hrs by agar plating method (reference value: <1 no unit); type: functional; outline: as §1
Enterococcus faecalis [8] = experiment: Photodynamic inactivation of Enterococcus faecalis ATCC 29212 assessed as reduction of log10 CFU at 5 uM incubated prior to irradiation with 25 j/cm'2 for 20 secs measured after 24 hrs by agar plating method (reference value: <1 no unit); type: functional; outline: as §1
Enterococcus faecalis [9] = experiment: Photodynamic inactivation of Enterococcus faecalis ATCC 29212 assessed as reduction of log10 CFU at 5 uM incubated prior to irradiation with 50 j/cm'2 for 40 secs measured after 24 hrs by agar plating method (reference value: <1 no unit); type: functional; outline: as §1
Enterococcus faecalis [10] = experiment: Photodynamic inactivation of Enterococcus faecalis ATCC 29212 assessed as reduction of log10 CFU at 5 uM incubated prior to irradiation with 150 j/cm'2 for 120 secs measured after 24 hrs by agar plating method (reference value: <1 no unit); type: functional; outline: as §1
Enterococcus faecalis [11] = experiment: Photodynamic inactivation of Enterococcus faecalis ATCC 29212 assessed as reduction of log10 CFU at 10 uM incubated prior to irradiation with 25 j/cm'2 for 20 secs measured after 24 hrs by agar plating method (reference value: <1 no unit); type: functional; outline: as §1
Enterococcus faecalis [12] = experiment: Photodynamic inactivation of Enterococcus faecalis ATCC 29212 assessed as reduction of log10 CFU at 10 uM incubated prior to irradiation with 50 j/cm'2 for 40 secs measured after 24 hrs by agar plating method (reference value: <1 no unit); type: functional; outline: as §1
Enterococcus faecalis [13] = experiment: Photodynamic inactivation of Enterococcus faecalis ATCC 29212 assessed as reduction of log10 CFU at 10 uM incubated prior to irradiation with 150 j/cm'2 for 120 secs measured after 24 hrs by agar plating method (reference value: <1 no unit); type: functional; outline: as §1
Enterococcus faecalis [14] = experiment: Photodynamic inactivation of Enterococcus faecalis ATCC 29212 assessed as reduction of log10 CFU at 100 uM incubated prior to irradiation with 25 j/cm'2 for 20 secs measured after 24 hrs by agar plating method (reference value: <1 no unit); type: functional; outline: as §1
Enterococcus faecalis [15] = experiment: Photodynamic inactivation of Enterococcus faecalis ATCC 29212 assessed as reduction of log10 CFU at 100 uM incubated prior to irradiation with 50 j/cm'2 for 40 secs measured after 24 hrs by agar plating method (reference value: <1 no unit); type: functional; outline: as §1
Enterococcus faecalis [16] = experiment: Photodynamic inactivation of Enterococcus faecalis ATCC 29212 assessed as reduction of log10 CFU at 100 uM incubated prior to irradiation with 150 j/cm'2 for 120 secs measured after 24 hrs by agar plating method (reference value: <1 no unit); type: functional; outline: as §1
Leishmania donovani = experiment: Leishmanicidal activity against promastigote stage of Leishmania donovani MHOM/SD/00/1S-2D after 2 hrs by MTT assay; type: functional, organism-based
Leishmania infantum = experiment: Leishmanicidal activity against amastigote stage of Leishmania infantum MCAN/ES/89/IPZ229/1/89 after 2 hrs by MTT assay; type: functional, organism-based; conditions: MCAN/ES/89/IPZ229/1/89, 2 h

Activity [2]	Stability [3]	logP at 10 min [4]	Compound	Activity (Enterococcus faecalis [1])	log10cfu (Enterococcus faecalis [5])	log10cfu (Enterococcus faecalis [6])	log10cfu (Enterococcus faecalis [7])	log10cfu (Enterococcus faecalis [8])	log10cfu (Enterococcus faecalis [9])	log10cfu (Enterococcus faecalis [10])	log10cfu (Enterococcus faecalis [11])	log10cfu (Enterococcus faecalis [12])	log10cfu (Enterococcus faecalis [13])	log10cfu (Enterococcus faecalis [14])	log10cfu (Enterococcus faecalis [15])	log10cfu (Enterococcus faecalis [16])	EC50 (Leishmania donovani) [µg/mL]	EC50 (Leishmania infantum) [µg/mL]
Active	Unstable	-0.8	CCCC[N+](C)(C)CC1=Cc2cccc3cccc(c23)C1=O.[Cl-]	Non-toxic	<1	<3	<1	<1	<3	3	<3	<3	>6	>6	>6	>6		
Active	Unstable		COC1=Cc2cccc3ccc(-c4ccccc4)c(c23)C1=O														< 60	< 60
Active	Unstable	-0.1	CC(c1ccccc1)[N+](C)(C)CC1=Cc2cccc3cccc(c23)C1=O.[Cl-] (stereo unspecified)	Non-toxic	<1	<3	<1	<3	<3	>6	<3	<3	>6	>6	>6	>6		
Active	Unstable		O=C1C(O)=Cc2cccc3ccc(-c4ccccc4)c1c23														< 60	< 60
		1.3	O=C1C(CCl)=Cc2cccc3cccc1c23															
